According to ChEMBL document CHEMBL1126119, “3',3'-Difluoro-3'-deoxythymidine: comparison of anti-HIV activity to 3'-fluoro-3'-deoxythymidine” (J Med Chem, 1992):

Columns and labels:
[1] = tested on: MT4; test: Concentration required to affect a 50% reduction in the cytopathic effect of HIV for MT-4 cells; assay type: functional; details: Homo sapiens, read-out: ED50 (the source's name)
Summary of the method: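 HIV-infected MT4 cell cultures were used. ED50 is the dose that gives a 50% reduction in the HIV-induced cytopathic effect.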

[2] = tested on: MT4; test: Concentration required to reduce the number of viable cells in the untreated MT-4 cell culture; assay type: functional; details: Homo sapiens, read-out: CD50 (the source's name)
Summary of the method: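 Uninfected, untreated MT4 cell cultures were used. CD50 is the cytotoxic dose that reduces the number of viable cells by 50%.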

[3] = biological target: Human immunodeficiency virus type 1 reverse transcriptase (Human immunodeficiency virus 1, UniProt Q72547); test: Concentration required to inhibit HIV reverse transcriptase

Row | IC50 [3] | SMILES | EC50 [1] | CC50 [2]
1 | 8.8 µM | Cc1cn([C@H]2CC(F)(F)[C@@H](CO)O2)c(=O)[nH]c1=O | 38.6 µM | 48.4 µM
2 | < 0.05 µM | Cc1cn([C@H]2CC[C@@H](CO)O2)c(=O)[nH]c1=O | 6 µM | > 625 µM
3 | < 0.05 µM | Cc1cn([C@H]2C[C@H](F)[C@@H](CO)O2)c(=O)[nH]c1=O [ALOVUDINE] | 0.001 µM | 0.197 µM

Row | SMILES | IC50 [3] | EC50 [1] | CC50 [2]
4 | Cc1cn([C@H]2C[C@H](N=[N+]=[N-])[C@@H](CO)O2)c(=O)[nH]c1=O [ZIDOVUDINE] | 0.04 µM | 0.004 µM | 20 µM
